From PubChem BioAssay AID488910 (Broad Institute, 2010) come the findings set out here.

Each structure is given as a SMILES string. Out of some 20,000 compounds screened, about 25 (0.1%) were called active. For the sample, actives were picked, then their nearest neighbours and some compounds at random. Values without a mark were called inactive.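 Rule for the calls: active = mean replicate protection from cytokine-induced ATP loss at least 50% and at least 75% of replicates each reaching 50%; inconclusive = meets only one of the two criteria, mean or replicate share; inactive = fails both the mean and replicate share criteria.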

The test in a line: preservation of ATP in cytokine-treated beta cells – cell-based, ATP luminescence, single point, primary screen (AID 488910). Particulars: INS-1E cytokine-induced death, 48 h, at 10 µM, stronger effect = higher value, normalised: neutral wells 0, positive control 100. The gist of the method:
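Test system: INS-1E rat cells | Quantity: 8000 cells per well | Medium: Phenol-red-free RPMI with 5% fetal bovine serum | Reagent: Cytokine cocktail of IFN-γ, TNF-α and IL-1β | Doses: One compound concentration, pin transfer | Timing: 48 h co-treatment, 10 min post-lysis read | Technique: Luminescent ATP assay (CellTiter-Glo)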
On to `Cc1noc(C)c1NC(=O)Nc1ccc2c(c1)C(=O)N([C@@H](C)CO)C[C@H](C)[C@@H](CN(C)C(=O)Nc1ccccc1)O2`, for which the protection from cytokine-induced ATP loss was -2.87%.

For the compound `COc1ccc(NC(=O)Nc2ccc3c(c2)C(=O)N([C@H](C)CO)C[C@H](C)[C@@H](CN(C)C(=O)NC2CCCCC2)OCCCC[C@@H](C)O3)cc1`, the protection from cytokine-induced ATP loss is 14.1%.

`COc1ccc(NC(=O)N(C)C[C@@H]2Oc3ccc(NC(=O)Nc4ccccc4)cc3CC(=O)N([C@H](C)CO)C[C@@H]2C)cc1`: the protection from cytokine-induced ATP loss was 9.6%.

In the case of `Cc1noc(C)c1NC(=O)Nc1ccc2c(c1)C(=O)N([C@@H](C)CO)C[C@H](C)[C@H](CN(C)Cc1ccc(-c3ccccc3)cc1)O2`, the protection from cytokine-induced ATP loss is -3.13%.

Take `Cc1noc(C)c1NC(=O)Nc1cccc2c1O[C@@H](CN(C)CC1CCCCC1)[C@H](C)CN([C@@H](C)CO)C2=O`: the protection from cytokine-induced ATP loss was -7.27%.

Take `C[C@@H]1CCCCO[C@@H](CN(C)CC2CC2)[C@@H](C)CN([C@H](C)CO)C(=O)c2cc(NC(=O)Nc3cccc4ccccc34)ccc2O1`: the protection from cytokine-induced ATP loss is -7.95%.

`C[C@H]1CN([C@@H](C)CO)C(=O)c2cc(NC(=O)Cn3cnnn3)ccc2O[C@@H]1CN(C)C(=O)Nc1ccccc1`: the protection from cytokine-induced ATP loss was 2.24%.

Take `COc1cc(/C=C/C=N/NC(=O)CCCCCC(=O)Nc2ccccc2O)ccc1O`: the protection from cytokine-induced ATP loss was -1.89%.

Take `C[C@@H]1CN([C@H](C)CO)C(=O)c2cc(NS(=O)(=O)c3ccccc3)ccc2O[C@H]1CN(C)S(=O)(=O)c1ccc(Cl)cc1`: the protection from cytokine-induced ATP loss was -7.86%.

For the compound `COc1ccc(NC(=O)Nc2ccc3c(c2)C(=O)N([C@H](C)CO)C[C@H](C)[C@H](CN(C)C(=O)Nc2c(C)noc2C)OCCCC[C@@H](C)O3)cc1`, the protection from cytokine-induced ATP loss was 12%.

For the compound `CNC[C@H]1OCCCC[C@@H](C)Oc2ccc(NC(=O)Cc3ccccc3)cc2C(=O)N([C@H](C)CO)C[C@@H]1C`, the protection from cytokine-induced ATP loss is -7.6%.

With `Cc1noc(C)c1S(=O)(=O)N(C)C[C@H]1OCCCC[C@@H](C)Oc2ccc(NC(=O)C3CCCCC3)cc2C(=O)N([C@H](C)CO)C[C@@H]1C`, the protection from cytokine-induced ATP loss was 8.15%.

With `COC(=O)CCCCCCC(=O)N/N=C/c1c(OC)cc(O)cc1OC`, the protection from cytokine-induced ATP loss is 3.27%.

On to `C[C@H](CO)N1C[C@H](C)[C@H](CN(C)C(=O)Nc2ccc(C(F)(F)F)cc2)Oc2ccc(NS(=O)(=O)c3cn(C)cn3)cc2CC1=O`, for which the protection from cytokine-induced ATP loss is 19%.

As for `COc1ccc(NC(=O)N(C)C[C@H]2Oc3ccc(NC(=O)Nc4ccc5c(c4)OCO5)cc3C(=O)N([C@H](C)CO)C[C@H]2C)cc1`, the protection from cytokine-induced ATP loss was 3.2%.

For `Cc1ccc(S(=O)(=O)Nc2cccc3c2O[C@@H](CN(C)S(=O)(=O)c2cccs2)[C@@H](C)CN([C@@H](C)CO)C3=O)cc1`, the protection from cytokine-induced ATP loss was -0.391%.

`C[C@@H]1CN([C@@H](C)CO)C(=O)c2cc(NS(=O)(=O)c3ccc(Cl)cc3)ccc2O[C@H]1CN(C)C(=O)Nc1ccc(C(F)(F)F)cc1`: the protection from cytokine-induced ATP loss is -4.38%.

Turning to `CC(C)NC(=O)N(C)C[C@H]1Oc2c(NC(=O)Nc3ccc(F)cc3)cccc2C(=O)N([C@@H](C)CO)C[C@@H]1C`, the protection from cytokine-induced ATP loss was 12.3%.

Consider `C[C@@H]1CN([C@@H](C)CO)C(=O)c2cc(NS(=O)(=O)c3ccccc3)ccc2O[C@@H]1CN(C)Cc1ccc(C(=O)O)cc1`, for which the protection from cytokine-induced ATP loss was 5.28%.

Turning to `COc1ccc(NC(=O)N(C)C[C@@H]2Oc3ccc(NC(=O)CCCN(C)C)cc3CC(=O)N([C@H](C)CO)C[C@H]2C)cc1`, the protection from cytokine-induced ATP loss is 7.7%.

Take `CC(C)NC(=O)Nc1ccc2c(c1)C(=O)N([C@@H](C)CO)C[C@H](C)[C@@H](CN(C)S(C)(=O)=O)O2`: the protection from cytokine-induced ATP loss is 2.67%.

As for `C[C@H]1CN([C@@H](C)CO)C(=O)Cc2cc(NC(=O)Cn3cnnn3)ccc2O[C@@H]1CN(C)Cc1ccc(-c2ccccc2)cc1`, the protection from cytokine-induced ATP loss is 5.19%.

For the compound `C[C@@H]1CN([C@H](C)CO)C(=O)c2cc(NC(=O)CCCCCC(=O)Nc3ccccc3N)ccc2O[C@@H]1CN(C)Cc1ccncc1`, the protection from cytokine-induced ATP loss was 6.45%.

As to `Cc1noc(C)c1NC(=O)N(C)C[C@@H]1Oc2c(NC(=O)C3CCCCC3)cccc2C(=O)N([C@H](C)CO)C[C@@H]1C`, the protection from cytokine-induced ATP loss is 10.1%.

In the case of `O=C(O)CCCCCCC(=O)N/N=C/c1ccncc1Br`, the protection from cytokine-induced ATP loss is 6.66%.

For `Cc1noc(C)c1NC(=O)N(C)C[C@H]1Oc2c(NS(=O)(=O)c3cccs3)cccc2C(=O)N([C@@H](C)CO)C[C@@H]1C`, the protection from cytokine-induced ATP loss was 3.62%.

`COC(=O)CCCCCCC(=O)N/N=C/c1cccc(Br)c1`: the protection from cytokine-induced ATP loss is 21.3%.

For `C[C@@H]1CN([C@H](C)CO)C(=O)c2cccc(NC(=O)C3CCCCC3)c2O[C@@H]1CN(C)C(=O)NC1CCCCC1`, the protection from cytokine-induced ATP loss was 6.03%.

`COc1ccc(NC(=O)N(C)C[C@H]2Oc3ccc(NC(=O)Cc4cn(C)c5ccccc45)cc3CC(=O)N([C@@H](C)CO)C[C@H]2C)cc1`: the protection from cytokine-induced ATP loss is 13.3%.

As to `C[C@H](CO)N1C[C@H](C)[C@H](CN(C)Cc2ccncc2)Oc2ccc(NC(=O)C3CCCCC3)cc2CC1=O`, the protection from cytokine-induced ATP loss is -9.96%.

`COc1ccc(NC(=O)N(C)C[C@@H]2Oc3c(NS(C)(=O)=O)cccc3C(=O)N([C@H](C)CO)C[C@H]2C)cc1`: the protection from cytokine-induced ATP loss was 3.08%.

Regarding `COc1ccc(S(=O)(=O)Nc2ccc3c(c2)C(=O)N([C@H](C)CO)C[C@@H](C)[C@H](CN(C)S(=O)(=O)c2ccc(C)cc2)O3)cc1`, the protection from cytokine-induced ATP loss is -13.4%.

Regarding `Cc1ccc(S(=O)(=O)Nc2ccc3c(c2)CC(=O)N([C@H](C)CO)C[C@@H](C)[C@H](CN(C)S(=O)(=O)c2c(C)noc2C)O3)cc1`, the protection from cytokine-induced ATP loss is 3.93%.

`CC(C)NC(=O)Nc1ccc2c(c1)C(=O)N([C@@H](C)CO)C[C@@H](C)[C@H](CN(C)Cc1ccc(-c3ccccc3)cc1)O2`: the protection from cytokine-induced ATP loss is -8.83%.

As to `COc1cc(/C=N/NC(=O)CCCCCCC(=O)Nc2ccccc2O)ccc1O`, the protection from cytokine-induced ATP loss was -6.33%.

On to `COc1ccc(NC(=O)N(C)C[C@H]2Oc3c(NC(=O)C4CC4)cccc3C(=O)N([C@@H](C)CO)C[C@@H]2C)cc1`, for which the protection from cytokine-induced ATP loss is -1.85%.

As to `C[C@@H]1CCCCO[C@@H](CN(C)C(=O)CCCN(C)C)[C@@H](C)CN([C@H](C)CO)C(=O)c2cc(NC(=O)Nc3ccc(F)cc3)ccc2O1`, the protection from cytokine-induced ATP loss was 9.84%.

For `C[C@H](CO)N1C[C@H](C)[C@H](CN(C)C(=O)Nc2ccc(F)cc2)Oc2c(NC(=O)c3cnccn3)cccc2C1=O`, the protection from cytokine-induced ATP loss was 8.13%.

Regarding `Cc1noc(C)c1NC(=O)Nc1ccc2c(c1)C(=O)N([C@H](C)CO)C[C@@H](C)[C@@H](CN(C)Cc1ccccc1)O2`, the protection from cytokine-induced ATP loss was 2.87%.

For the compound `COc1ccc(NC(=O)Nc2cccc3c2O[C@H](CN(C)S(=O)(=O)c2ccc(F)cc2)[C@H](C)CN([C@H](C)CO)C3=O)cc1`, the protection from cytokine-induced ATP loss was -2.75%.

Regarding `COC(=O)CCCCCCC(=O)N/N=C/c1c(Cl)cc(OC)c(OC)c1Cl`, the protection from cytokine-induced ATP loss is 2.23%.

Turning to `Cc1ccc(S(=O)(=O)N(C)C[C@@H]2Oc3ccc(NC(=O)Nc4ccc5c(c4)OCO5)cc3C(=O)N([C@@H](C)CO)C[C@@H]2C)cc1`, the protection from cytokine-induced ATP loss was 20.1%.

With `C[C@H]1CN([C@@H](C)CO)C(=O)Cc2cc(NC(=O)NC3CCCCC3)ccc2O[C@@H]1CN(C)Cc1ccc(Oc2ccccc2)cc1`, the protection from cytokine-induced ATP loss was -49.9%.

Regarding `C[C@H]1CN([C@@H](C)CO)C(=O)Cc2cc(NC(=O)Nc3ccc(F)cc3)ccc2O[C@H]1CN(C)S(=O)(=O)c1ccc(F)cc1`, the protection from cytokine-induced ATP loss was -1.52%.

Turning to `C[C@@H]1CN([C@H](C)CO)C(=O)c2cccc(NC(=O)Nc3ccccc3)c2O[C@H]1CN(C)Cc1ccccc1`, the protection from cytokine-induced ATP loss is 3.52%.

As to `COC(=O)CCCCCCC(=O)N/N=C/c1ccc(O)c(OC)c1`, the protection from cytokine-induced ATP loss is 9.74%.

As for `Cc1noc(C)c1NC(=O)Nc1ccc2c(c1)C(=O)N([C@H](C)CO)C[C@H](C)[C@H](CN(C)Cc1ccc(Oc3ccccc3)cc1)O2`, the protection from cytokine-induced ATP loss was -15.9%.

Take `Cc1ccc(S(=O)(=O)Nc2ccc3c(c2)C(=O)N([C@@H](C)CO)C[C@@H](C)[C@H](CN(C)Cc2ccc(C(=O)O)cc2)O3)cc1`: the protection from cytokine-induced ATP loss is 3.07%.

Consider `C[C@@H]1CN([C@H](C)CO)C(=O)Cc2cc(NC(=O)CCN3CCOCC3)ccc2O[C@@H]1CN(C)S(C)(=O)=O`, for which the protection from cytokine-induced ATP loss was 3.88%.

Turning to `CC(C)NC(=O)N(C)C[C@@H]1Oc2ccc(NC(=O)CCCCCC(=O)Nc3ccccc3N)cc2C(=O)N([C@@H](C)CO)C[C@H]1C`, the protection from cytokine-induced ATP loss is 12.1%.

As to `CN(C)CCCOc1ccc(/C=N/NC(=O)c2cccc(C(=O)NO)c2)cc1`, the protection from cytokine-induced ATP loss is -4.67%.

Regarding `C[C@@H]1CCCCO[C@H](CN(C)CC2CC2)[C@@H](C)CN([C@H](C)CO)C(=O)c2cc(NC(=O)Cc3ccccc3)ccc2O1`, the protection from cytokine-induced ATP loss was -0.194%.

Consider `Cc1ccc(S(=O)(=O)N(C)C[C@@H]2Oc3c(NC(=O)Nc4ccc(F)cc4)cccc3C(=O)N([C@H](C)CO)C[C@H]2C)cc1`, for which the protection from cytokine-induced ATP loss is 40.9%.

For `C[C@@H]1CN([C@@H](C)CO)C(=O)Cc2cc(NS(=O)(=O)c3ccc(F)cc3)ccc2O[C@@H]1CN(C)S(=O)(=O)c1cccs1`, the protection from cytokine-induced ATP loss is 4.79%.

With `C[C@@H]1CN([C@@H](C)CO)C(=O)c2cccc(NC(=O)Nc3ccc(F)cc3)c2O[C@@H]1CN(C)C(=O)Nc1ccccc1`, the protection from cytokine-induced ATP loss is 7.56%.

Take `C[C@@H]1CN([C@H](C)CO)C(=O)c2cc(NS(C)(=O)=O)ccc2O[C@@H]1CN(C)S(C)(=O)=O`: the protection from cytokine-induced ATP loss is 6.6%.
